Laboratory results from paper PMC10091778 (Drug Development Research, 2022).

Legend:
[1] = system: Hep3B hepatocellular carcinoma cells; details: 35 µM for 24 h; ref Lu et al., 2022; cited from earlier work
[2] = system: 4T1 murine triple negative breast cancer cells; experiment: Resazurin cell viability assay on 4T1 cells; assay type: cell-based; details: Mus musculus, 4T1, 72 h, read-out: IC50 4T1
How it was run: (§1)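 Cells were seeded in 96-well plates (4T1 10,000, A549 10,000, HL-60 20,000 per well), with adherent lines settling overnight. Test compound came from a 10 mM DMSO stock, serially diluted in medium to 1.56–50 µM (some 39 nM–12.5 µM), for 72 h; three biological replicates. Resazurin (0.15 mg/ml stock, 20 µl per 100 µl) ran 2 h at 37 °C, read at 530/580 nm. Viability was set against untreated and blank wells; IC50 from curves.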

[3] = system: HL‐60 cells; experiment: Annexin V / propidium iodide flow cytometry; assay type: cell-based, human; details: 6 µM, 24 h, mean ± SD
How it was run: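 HL-60 cells (100,000) were treated for 24 h at 1, 3 or 6 µM, then resuspended in Annexin V binding buffer (0.01 M HEPES, 0.14 M NaCl, 2.5 mM CaCl2). Annexin V-Alexa 488 was added for 15 min in the dark at room temperature, then PI (10 µg/ml). Quadrant percentages were taken by flow cytometry; three biological replicates, mean ± SD; two-tailed t test against untreated.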

[4] = system: 4T1, A549, and HL‐60 cells; assay type: cell-based; details: resazurin assay, 72 h, up to 50 µM, three cancer cell lines
How it was run: as §1

[5] = system: HL‐60 human acute promyelocytic leukemia cells; experiment: Resazurin cell viability assay on HL-60 cells; assay type: cell-based; details: HL-60, 72 h, read-out: IC50 HL‐60
How it was run: as §1

[6] = system: HL‐60 cells; experiment: Sub-G1 DNA fragmentation analysis by flow cytometry; assay type: cell-based, human; details: 6 µM, 72 h; mean ± SD; untreated 11.7 ± 1.2%
[7] = system: 4T1 breast carcinoma cells; experiment: 4T1 murine breast cancer model; assay type: in vivo, BALB/c mice; details: 27th day; 60 mg/kg daily i.p.; mean ± SEM, n = 10; untreated 768 ± 134
[8] = system: HL‐60 cells; experiment: Mitochondrial membrane depolarization by JC-1 staining; assay type: cell-based, human; details: 16 h, untreated 7.6 ± 0.6%
[9] = system: A431 epidermoid carcinoma cancer cell line; details: 15 µM treatment; ref LaBarbera et al., 2009; cited from earlier work

C=CC(C)(CC/C=C(\C)CCC=C(C)C)S(=O)(=O)CCN=C(N)N (stereo not drawn) [(−)‐Agelasidine A]
Apoptosis and mitochondrial effect in Hep3B, in words [1]: Annexin V+ apoptosis and mitochondrial membrane depolarization

Nc1nc(-c2cccc(NC(=O)c3cc4cc(Cl)ccc4[nH]3)c2)c(C(=O)c2ccccc2)[nH]1 [Compound 29, N‐(3‐(2‐amino‐5‐benzoyl‐1H‐imidazol‐4‐yl)phenyl)‐5‐chloro‐1H‐indole‐2‐carboxamide]
IC50 [2]: 3.1 µM | Early apoptotic cells (AnnV+/PI−) ([3]; untreated 1.9 ± 0.5%): 11.4 ± 1.1% | Necrotic cells (AnnV−/PI+) ([3]; untreated 3.6 ± 1.6%): 5.9 ± 1.1% | Late apoptotic cells (AnnV+/PI+) ([3]; untreated 9.5 ± 2.7%): 44.7 ± 4.8% | Living cells (AnnV−/PI−) ([3]; untreated 85 ± 3.9%): 37.8 ± 4.6% | Cytotoxic / antiproliferative activity in words [4]: hampered the viability of all three tested cell lines | IC50 [5]: 4.03 µM | DNA fragmentation (sub‐G1 population) of HL‐60 cells [6]: 64.3 ± 2.1% | 4T1 tumor volume [7]: 443 ± 54 mm^3 | Cells with green JC‐1 accumulation (depolarized MMP) ([8]; 3 µM): 9.4 ± 1.1% | Cells with green JC‐1 monomers (depolarized MMP) ([8]; 6 µM): 29.7 ± 2.1%

Naamidine A
Apoptotic effect in A431, in words [9]: apoptotic effects
